In ChEMBL document CHEMBL1154718, “Carbamate analogues of fumagillin as potent, targeted inhibitors of methionine aminopeptidase-2” (J Med Chem, 2009):

Key:
HUVEC = test: Antiproliferative activity against HUVEC after 72 hrs by MTT assay; format: cell-based; conditions: Homo sapiens
In short: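 HUVEC (passage 3-5) grown in endothelial growth medium at 37 C; 2000 cells/well seeded in triplicate. After attachment, fresh medium with compound for 72 h. MTT 0.25 mg/mL added for 2 h at 37 C, formazan dissolved in isopropanol, absorbance read at 570 nm. Value is concentration giving 50% growth inhibition.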

[1] = molecular target: Methionine aminopeptidase 2 (Homo sapiens) (UniProt P50579); test: Inhibition of MetAP2 assessed as remaining enzyme activity at 200 nM after 8 hrs relative to untreated control
Methionine aminopeptidase 2 (Homo sapiens), sequence (P50579 2-478 limits assumed): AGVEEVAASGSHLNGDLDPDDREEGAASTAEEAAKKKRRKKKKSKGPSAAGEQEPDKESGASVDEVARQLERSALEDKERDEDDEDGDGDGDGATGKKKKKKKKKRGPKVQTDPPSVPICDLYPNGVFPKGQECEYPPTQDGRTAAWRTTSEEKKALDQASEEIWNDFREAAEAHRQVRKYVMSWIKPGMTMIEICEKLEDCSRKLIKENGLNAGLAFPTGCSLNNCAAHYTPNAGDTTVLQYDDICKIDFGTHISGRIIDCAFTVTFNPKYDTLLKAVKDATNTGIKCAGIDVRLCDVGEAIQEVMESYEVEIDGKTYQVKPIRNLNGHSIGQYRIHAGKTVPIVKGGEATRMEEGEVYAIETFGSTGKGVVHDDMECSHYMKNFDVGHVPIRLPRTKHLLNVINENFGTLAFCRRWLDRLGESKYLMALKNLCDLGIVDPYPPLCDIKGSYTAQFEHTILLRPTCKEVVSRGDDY
In short: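 MetAP2 at 20 nM final was incubated with compound at 200 nM final in 1% glycerol, 20 mM HEPES, 100 mM KCl, 0.1 mM CoSO4. Triplicate samples were taken at 1, 2, 4 and 8 h, and residual activity was read with Met-AMC substrate. Result is percent activity remaining at 8 h.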

[2] = Antiproliferative activity against BAEC; format: functional, cell-based; conditions: Bos taurus
Rattus norvegicus [3] = test: CNS toxicity in rat assessed as incidence of seizures at 60 mg/kg, iv qd for 14 days; conditions: in vivo, 336 h
Rattus norvegicus [4] = test: CNS toxicity in rat assessed as incidence of seizures at 6 mg/kg, iv qd for 14 days; conditions: in vivo, 336 h

CO[C@H]1C([C@@]2(C)O[C@@H]2CC=C(C)C)[C@]2(CC[C@H]1OC(=O)NC1(C(N)=O)CCCC1)CO2 (single isomer, unassigned)
IC50 (HUVEC): 0.7 nM
Activity [1]: 13%

CO[C@H]1[C@@H]([C@@]2(C)O[C@@H]2CC=C(C)C)[C@]2(CC[C@H]1OC(=O)N[C@@H](C(=O)NCCC1CCCN1C)C(C)C)CO2 (stereo partly specified)
IC50 (HUVEC): 0.6 nM
Activity [1]: 4.5%

CO[C@H]1C([C@@]2(C)O[C@@H]2CC=C(C)C)[C@]2(CC[C@H]1OC(=O)N1CCC(C(=O)O)CC1)CO2 (single isomer, unassigned)
IC50 (HUVEC): 1.3 nM
Activity [1]: 8.3%

CO[C@H]1C([C@@]2(C)O[C@@H]2CC=C(C)C)[C@]2(CC[C@H]1OC(=O)NCCC[N+](C)(C)C)CO2 (single isomer, unassigned)
IC50 (HUVEC): > 100 nM
Activity [1]: 5.4%

CO[C@H]1C([C@@]2(C)O[C@@H]2CC=C(C)C)[C@]2(CC[C@H]1OC(=O)NC(C)(C)C)CO2 (single isomer, unassigned)
IC50 (HUVEC): 1.1 nM

COC(=O)[C@H](NC(=O)O[C@@H]1CC[C@]2(CO2)C([C@@]2(C)O[C@@H]2CC=C(C)C)[C@@H]1OC)C(C)C (single isomer, unassigned)
IC50 (HUVEC): 0.04 nM
IC50 [2]: 0.048 nM

COC(=O)[C@@H](CC(C)C)NC(=O)O[C@@H]1CC[C@]2(CO2)C([C@@]2(C)O[C@@H]2CC=C(C)C)[C@@H]1OC (single isomer, unassigned)
Activity (Rattus norvegicus [3]): Toxic
IC50 (HUVEC): 0.038 nM
Activity (Rattus norvegicus [4]): Toxic
IC50 [2]: 0.118 nM

COC(=O)[C@H](NC(=O)O[C@@H]1CC[C@]2(CO2)C([C@@]2(C)O[C@@H]2CC=C(C)C)[C@@H]1OC)c1ccccc1 (single isomer, unassigned)
IC50 (HUVEC): 0.036 nM
IC50 [2]: 0.035 nM

CO[C@H]1C([C@@]2(C)O[C@@H]2CC=C(C)C)[C@]2(CC[C@H]1OC(=O)NCCC1CCC[N+]1(C)C)CO2 (single isomer, unassigned)
IC50 (HUVEC): > 100 nM
Activity [1]: 6.3%

CO[C@H]1C([C@@]2(C)O[C@@H]2CC=C(C)C)[C@]2(CC[C@H]1OC(=O)NN1CCOCC1)CO2 (single isomer, unassigned)
IC50 (HUVEC): 0.7 nM
Activity [1]: 5.7%

CO[C@H]1C([C@@]2(C)O[C@@H]2CC=C(C)C)[C@]2(CC[C@H]1OC(=O)NCCN1CCCC1)CO2 (single isomer, unassigned)
IC50 (HUVEC): 0.1 nM
Activity [1]: 3.5%

CO[C@H]1C([C@@]2(C)O[C@@H]2CC=C(C)C)[C@]2(CC[C@H]1OC(=O)NC(C)(C)C(N)=O)CO2 (single isomer, unassigned)
IC50 (HUVEC): 1.7 nM
Activity [1]: 24%

CO[C@H]1C([C@@]2(C)O[C@@H]2CC=C(C)C)[C@]2(CC[C@H]1OC(=O)N[C@@H](C(=O)Nc1cccc(C(=O)O)c1)C(C)C)CO2 (single isomer, unassigned)
IC50 (HUVEC): 15 nM
Activity [1]: 4.3%

CO[C@H]1C([C@@]2(C)O[C@@H]2CC=C(C)C)[C@]2(CC[C@H]1OC(=O)NCc1ccc(C(=O)O)cc1)CO2 (single isomer, unassigned)
IC50 (HUVEC): 0.7 nM
Activity [1]: 3.5%

COC(=O)[C@@H](NC(=O)O[C@@H]1CC[C@]2(CO2)[C@H]([C@@]2(C)O[C@@H]2CC=C(C)C)[C@@H]1OC)C(C)C
IC50 (HUVEC): 0.018 nM
IC50 [2]: 0.017 nM

CO[C@H]1[C@@H]([C@@]2(C)O[C@@H]2CC=C(C)C)[C@]2(CC[C@H]1OC(=O)N[C@@H](C(=O)NCCN1CCCC1)C(C)C)CO2
IC50 (HUVEC): 0.6 nM
Activity [1]: 2.6%

CO[C@H]1C([C@@]2(C)O[C@@H]2CC=C(C)C)[C@]2(CC[C@H]1OC(=O)NCCC1CCCN1C)CO2 (single isomer, unassigned)
IC50 (HUVEC): 0.2 nM
Activity [1]: 5.4%

CO[C@H]1[C@@H]([C@@]2(C)O[C@@H]2CC=C(C)C)[C@]2(CC[C@H]1OC(=O)N[C@@H](C(N)=O)C(C)C)CO2
Activity (Rattus norvegicus [3]): Non-toxic
IC50 (HUVEC): 0.095 nM
Activity (Rattus norvegicus [4]): Non-toxic
IC50 [2]: 0.046 nM
Activity [1]: 2.8%

CO[C@H]1[C@@H]([C@@]2(C)O[C@@H]2CC=C(C)C)[C@]2(CC[C@H]1OC(=O)NC(=O)CCl)CO2
IC50 (HUVEC): 0.25 nM
Activity [1]: 4%

CO[C@H]1[C@@H]([C@@]2(C)O[C@@H]2CC=C(C)C)[C@]2(CC[C@H]1OC(=O)N[C@@H](C(=O)NN1CCOCC1)C(C)C)CO2
IC50 (HUVEC): 1.7 nM
Activity [1]: 5.2%

CO[C@H]1C([C@@]2(C)O[C@@H]2CC=C(C)C)[C@]2(CC[C@H]1OC(=O)NC(C)C)CO2 (single isomer, unassigned)
IC50 (HUVEC): 0.06 nM
Activity [1]: 3%
